Test results from ChEMBL document CHEMBL4251648, “Synthesis and bioevaluation and doking study of 1H-pyrrolo[2,3-b]pyridine derivatives bearing aromatic hydrazone moiety as c-Met inhibitors” (Eur J Med Chem, 2018).
pIC50: −log10 of the molar value. Calls of active or inactive are those of the source. The calls are words filed in the database; no cut-off is given here.

Key:
[1] = target: Hepatocyte growth factor receptor (Homo sapiens, UniProt P08581); assay: Inhibition of c-Met (unknown origin) using FAM-labeled peptide substrate after 10 mins by mobility shift assay
Sequence of Hepatocyte growth factor receptor (P08581 whole entry): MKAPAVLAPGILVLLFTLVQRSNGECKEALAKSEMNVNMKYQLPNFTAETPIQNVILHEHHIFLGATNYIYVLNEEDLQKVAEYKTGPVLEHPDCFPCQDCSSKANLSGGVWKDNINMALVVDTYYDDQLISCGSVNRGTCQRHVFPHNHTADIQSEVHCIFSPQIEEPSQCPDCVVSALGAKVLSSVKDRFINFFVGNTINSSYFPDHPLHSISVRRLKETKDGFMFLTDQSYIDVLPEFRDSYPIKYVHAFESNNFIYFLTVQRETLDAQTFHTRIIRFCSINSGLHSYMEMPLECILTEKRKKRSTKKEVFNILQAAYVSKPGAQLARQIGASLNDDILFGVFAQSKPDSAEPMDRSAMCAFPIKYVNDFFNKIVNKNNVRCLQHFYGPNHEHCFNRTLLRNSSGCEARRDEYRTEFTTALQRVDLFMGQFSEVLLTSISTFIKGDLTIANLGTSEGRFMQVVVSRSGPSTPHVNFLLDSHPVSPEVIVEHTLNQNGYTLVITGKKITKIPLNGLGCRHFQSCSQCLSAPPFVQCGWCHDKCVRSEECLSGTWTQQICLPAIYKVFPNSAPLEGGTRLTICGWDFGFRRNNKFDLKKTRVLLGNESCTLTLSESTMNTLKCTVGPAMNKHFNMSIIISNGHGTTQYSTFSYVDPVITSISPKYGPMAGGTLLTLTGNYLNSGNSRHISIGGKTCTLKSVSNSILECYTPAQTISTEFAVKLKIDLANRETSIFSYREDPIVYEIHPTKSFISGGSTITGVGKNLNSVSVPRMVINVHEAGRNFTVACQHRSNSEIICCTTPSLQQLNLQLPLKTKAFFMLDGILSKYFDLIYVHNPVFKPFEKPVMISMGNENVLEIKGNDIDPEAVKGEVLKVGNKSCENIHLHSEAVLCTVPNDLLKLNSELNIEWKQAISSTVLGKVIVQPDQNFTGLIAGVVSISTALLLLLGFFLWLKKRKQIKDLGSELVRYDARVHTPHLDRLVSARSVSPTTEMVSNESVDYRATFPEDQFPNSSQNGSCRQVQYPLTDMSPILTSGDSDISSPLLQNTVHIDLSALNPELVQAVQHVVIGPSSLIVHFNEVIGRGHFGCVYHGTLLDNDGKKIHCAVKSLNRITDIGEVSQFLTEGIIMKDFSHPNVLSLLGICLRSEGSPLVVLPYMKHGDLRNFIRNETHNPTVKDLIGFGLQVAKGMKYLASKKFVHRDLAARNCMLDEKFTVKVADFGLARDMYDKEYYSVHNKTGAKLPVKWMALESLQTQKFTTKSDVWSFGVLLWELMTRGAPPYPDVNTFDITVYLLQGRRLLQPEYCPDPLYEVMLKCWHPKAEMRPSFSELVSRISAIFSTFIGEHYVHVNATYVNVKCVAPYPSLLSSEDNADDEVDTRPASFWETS

A549 [2] = assay: Cell cycle arrest in human A549 cells assessed as accumulation at G1 phase at 4 uM after 12 hrs by propidium iodide staining-based flow cytometry (reference value: 27.08%); format: functional
A549 [3] = assay: Cell cycle arrest in human A549 cells assessed as accumulation at S phase at 4 uM after 12 hrs by propidium iodide staining-based flow cytometry (reference value: 48.44%); format: functional
A549 [4] = assay: Cell cycle arrest in human A549 cells assessed as accumulation at sub-G1 phase at 4 uM after 12 hrs by propidium iodide staining-based flow cytometry (reference value: 0.06%); format: functional
[5] = target: T1, Receptor-type tyrosine-protein kinase FLT3 (Homo sapiens, UniProt P36888); assay: Inhibition of FLT3 (unknown origin)
T1 sequence (P36888 whole entry): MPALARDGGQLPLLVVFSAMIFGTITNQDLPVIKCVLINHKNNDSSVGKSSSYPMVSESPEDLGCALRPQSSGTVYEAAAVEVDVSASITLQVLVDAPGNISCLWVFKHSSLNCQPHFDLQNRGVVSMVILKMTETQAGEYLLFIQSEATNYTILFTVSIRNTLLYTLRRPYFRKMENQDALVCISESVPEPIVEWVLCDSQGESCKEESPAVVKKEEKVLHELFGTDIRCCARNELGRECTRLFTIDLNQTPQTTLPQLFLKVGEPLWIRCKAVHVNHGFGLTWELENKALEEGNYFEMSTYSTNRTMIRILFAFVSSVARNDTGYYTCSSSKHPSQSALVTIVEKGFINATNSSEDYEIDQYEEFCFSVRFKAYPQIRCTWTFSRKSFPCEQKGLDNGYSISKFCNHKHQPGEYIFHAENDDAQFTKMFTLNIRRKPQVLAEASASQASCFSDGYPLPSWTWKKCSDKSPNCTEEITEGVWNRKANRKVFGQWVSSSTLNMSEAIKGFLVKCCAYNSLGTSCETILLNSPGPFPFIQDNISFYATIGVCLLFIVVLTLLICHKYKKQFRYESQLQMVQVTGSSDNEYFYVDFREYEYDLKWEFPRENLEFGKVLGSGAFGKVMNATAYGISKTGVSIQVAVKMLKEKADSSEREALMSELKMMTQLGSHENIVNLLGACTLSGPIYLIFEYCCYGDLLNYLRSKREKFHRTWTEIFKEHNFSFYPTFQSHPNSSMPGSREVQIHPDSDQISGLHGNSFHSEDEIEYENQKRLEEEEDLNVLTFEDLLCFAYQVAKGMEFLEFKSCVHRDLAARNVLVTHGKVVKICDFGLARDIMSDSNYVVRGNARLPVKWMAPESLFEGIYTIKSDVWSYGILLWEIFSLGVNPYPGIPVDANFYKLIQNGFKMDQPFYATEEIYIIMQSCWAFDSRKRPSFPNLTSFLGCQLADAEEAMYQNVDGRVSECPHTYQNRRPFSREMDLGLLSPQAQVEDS

[6] = target: Epidermal growth factor receptor (Homo sapiens, UniProt P00533); assay: Inhibition of EGFR (unknown origin)
Sequence of Epidermal growth factor receptor (P00533 whole entry): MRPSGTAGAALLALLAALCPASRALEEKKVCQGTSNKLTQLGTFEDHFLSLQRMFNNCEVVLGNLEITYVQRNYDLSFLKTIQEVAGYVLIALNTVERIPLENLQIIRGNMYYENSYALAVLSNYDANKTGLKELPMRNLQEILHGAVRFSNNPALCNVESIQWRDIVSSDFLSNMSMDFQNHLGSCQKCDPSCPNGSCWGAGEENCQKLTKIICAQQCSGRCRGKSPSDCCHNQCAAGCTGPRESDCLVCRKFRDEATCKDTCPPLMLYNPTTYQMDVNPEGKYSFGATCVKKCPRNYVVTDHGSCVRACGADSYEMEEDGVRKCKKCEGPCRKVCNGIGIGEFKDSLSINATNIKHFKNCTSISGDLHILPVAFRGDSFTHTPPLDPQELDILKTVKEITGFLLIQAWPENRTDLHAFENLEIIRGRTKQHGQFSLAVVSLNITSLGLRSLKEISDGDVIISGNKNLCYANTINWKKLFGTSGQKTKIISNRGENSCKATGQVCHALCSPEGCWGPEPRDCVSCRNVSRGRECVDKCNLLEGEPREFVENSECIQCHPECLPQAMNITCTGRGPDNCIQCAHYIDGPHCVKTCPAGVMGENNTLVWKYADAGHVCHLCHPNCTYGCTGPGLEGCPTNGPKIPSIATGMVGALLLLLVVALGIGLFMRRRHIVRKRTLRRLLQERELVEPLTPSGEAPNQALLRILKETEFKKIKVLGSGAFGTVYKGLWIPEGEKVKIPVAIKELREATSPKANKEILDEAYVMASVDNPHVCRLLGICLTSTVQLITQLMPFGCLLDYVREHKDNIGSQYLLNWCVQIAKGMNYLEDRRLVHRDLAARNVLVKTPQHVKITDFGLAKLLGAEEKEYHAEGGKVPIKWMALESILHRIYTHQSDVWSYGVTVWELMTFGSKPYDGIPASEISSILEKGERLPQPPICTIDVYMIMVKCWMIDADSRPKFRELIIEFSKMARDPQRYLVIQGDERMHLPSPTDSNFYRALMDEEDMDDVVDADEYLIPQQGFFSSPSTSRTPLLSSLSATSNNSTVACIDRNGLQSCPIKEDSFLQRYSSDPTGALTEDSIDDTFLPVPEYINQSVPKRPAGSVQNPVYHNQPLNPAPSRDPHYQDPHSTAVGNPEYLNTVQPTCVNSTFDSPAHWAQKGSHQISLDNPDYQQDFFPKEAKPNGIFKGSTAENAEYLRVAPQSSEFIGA

A549 [7] = assay: Antiproliferative activity against human A549 cells after 72 hrs by MTT assay; format: functional, cell-based
In short: (§1)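 Cells grown in MEM with 10% FBS. About 4×10³ cells per well, pre-incubated 24 h at 37°C in 5% CO₂. Compound added at final concentrations, then 72 h. MTT added at 5 µg/mL final for 4 h at 37°C. Tested three times; IC50 taken as the average of […] determinations.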

HepG2 = assay: Antiproliferative activity against human HepG2 cells after 72 hrs by MTT assay; format: functional, cell-based
In short: as §1, with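 “37°C. Formazan dissolved in DMSO and read at 492 nm against 630 nm reference.” for “37°C.”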

A549 [8] = assay: Induction of apoptosis in human A549 cells assessed as change in cell morphology at 0.8 uM after 12 hrs by acridine orange staining-based fluorescence microscopic method; format: functional
In short: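 A549 cells in MEM with 10% FBS, about 2×10⁴ per well, pre-incubated 24 h at 37°C in 5% CO₂. Given drug-free medium or 0.80 µM compound for 12 h. Stained with acridine orange in PBS at 10 µg/mL final for 10 min in the dark, washed three times with PBS, and nuclear morphology viewed by fluorescence microscopy.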

PC-3 = assay: Antiproliferative activity against human PC3 cells after 72 hrs by MTT assay; format: functional, cell-based; in short: as §1
[9] = target: Vascular endothelial growth factor receptor 2 (Homo sapiens, UniProt P35968); assay: Inhibition of VEGFR2 (unknown origin)
Sequence of Vascular endothelial growth factor receptor 2 (P35968 whole entry): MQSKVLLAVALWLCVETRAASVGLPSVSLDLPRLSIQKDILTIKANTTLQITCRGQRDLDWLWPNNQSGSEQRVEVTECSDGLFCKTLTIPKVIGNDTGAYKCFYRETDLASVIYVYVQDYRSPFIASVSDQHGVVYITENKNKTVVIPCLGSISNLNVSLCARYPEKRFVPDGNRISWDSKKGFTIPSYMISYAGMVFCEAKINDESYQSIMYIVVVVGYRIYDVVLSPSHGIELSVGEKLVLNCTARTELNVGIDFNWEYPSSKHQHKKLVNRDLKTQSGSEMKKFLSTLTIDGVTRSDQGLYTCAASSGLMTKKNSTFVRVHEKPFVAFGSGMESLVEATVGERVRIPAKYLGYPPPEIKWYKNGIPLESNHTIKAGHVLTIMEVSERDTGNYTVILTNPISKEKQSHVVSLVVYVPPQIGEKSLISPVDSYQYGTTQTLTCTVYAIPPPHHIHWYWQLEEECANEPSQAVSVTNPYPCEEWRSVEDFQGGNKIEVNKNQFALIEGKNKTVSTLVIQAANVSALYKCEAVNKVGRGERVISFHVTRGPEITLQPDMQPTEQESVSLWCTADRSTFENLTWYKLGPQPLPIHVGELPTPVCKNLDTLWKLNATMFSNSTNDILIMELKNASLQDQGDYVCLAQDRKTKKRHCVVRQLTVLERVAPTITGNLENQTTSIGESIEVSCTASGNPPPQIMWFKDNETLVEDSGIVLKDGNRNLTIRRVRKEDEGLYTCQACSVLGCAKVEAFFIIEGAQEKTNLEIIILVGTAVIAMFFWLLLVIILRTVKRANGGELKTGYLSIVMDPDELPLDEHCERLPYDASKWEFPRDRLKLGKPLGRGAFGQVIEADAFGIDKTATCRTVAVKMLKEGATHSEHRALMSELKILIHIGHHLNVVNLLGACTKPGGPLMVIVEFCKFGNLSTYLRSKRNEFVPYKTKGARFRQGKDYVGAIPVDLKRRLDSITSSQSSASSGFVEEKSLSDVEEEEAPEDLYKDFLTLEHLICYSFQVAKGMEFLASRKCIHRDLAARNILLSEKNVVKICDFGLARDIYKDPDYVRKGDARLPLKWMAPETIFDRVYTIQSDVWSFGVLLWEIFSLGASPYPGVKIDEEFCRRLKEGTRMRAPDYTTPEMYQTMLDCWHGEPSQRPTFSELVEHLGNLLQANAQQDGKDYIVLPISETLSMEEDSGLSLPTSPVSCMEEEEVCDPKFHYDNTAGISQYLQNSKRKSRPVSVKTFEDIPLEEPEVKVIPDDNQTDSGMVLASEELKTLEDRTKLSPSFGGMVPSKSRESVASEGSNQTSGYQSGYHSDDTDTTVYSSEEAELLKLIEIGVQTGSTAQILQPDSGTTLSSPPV

A549 [10] = assay: Antiproliferative activity against human A549 cells at 0.08 to 8 ug/ml by MTT assay; format: functional, cell-based; settings: TDE = time-dependent effect
MCF7 = assay: Antiproliferative activity against human MCF7 cells after 72 hrs by MTT assay; format: functional, cell-based; in short: as §1
A549 [11] = assay: Cell cycle arrest in human A549 cells assessed as accumulation at G2/M phase at 4 uM after 12 hrs by propidium iodide staining-based flow cytometry (reference value: 23.62%); format: functional

O=C(N/N=C/c1ccc(Br)cc1)Nc1ccc(Oc2ccnc3[nH]ccc23)c(F)c1
pIC50 [1]: 6.30 | Activity (A549 [2]): 10.67% | Activity (A549 [3]): 7.08% | Activity (A549 [4]): 0.01% | pIC50 [5]: 5.59 | pIC50 [6]: < 4.00 | Activity (A549 [7]): Dose-dependent effect | pIC50 (A549 [7]; Homo sapiens, A549, 72 h, read-out: IC50): 6.09 | Activity (HepG2): Dose-dependent effect | pIC50 (HepG2; Homo sapiens, HepG2, 72 h, read-out: IC50): 6.00 | Activity (A549 [8]): Active | Activity (PC-3): Dose-dependent effect | pIC50 (PC-3; Homo sapiens, PC-3, 72 h, read-out: IC50): 6.04 | pIC50 [9]: 5.05 | Activity (A549 [10]): Tde | Activity (MCF7): Dose-dependent effect | pIC50 (MCF7; Homo sapiens, MCF7, 72 h, read-out: IC50): 6.03 | Activity (A549 [11]): 79.86%
